The source of these data is ChEMBL document CHEMBL3784931, “Synthesis and evaluation of novel angiotensin II receptor 1 antagonists as anti-hypertension drugs” (Bioorg Med Chem, 2016).

In this assay the target is T1, Type-1 angiotensin II receptor A (Rattus norvegicus, UniProt P25095).
T1 sequence (P25095 whole entry): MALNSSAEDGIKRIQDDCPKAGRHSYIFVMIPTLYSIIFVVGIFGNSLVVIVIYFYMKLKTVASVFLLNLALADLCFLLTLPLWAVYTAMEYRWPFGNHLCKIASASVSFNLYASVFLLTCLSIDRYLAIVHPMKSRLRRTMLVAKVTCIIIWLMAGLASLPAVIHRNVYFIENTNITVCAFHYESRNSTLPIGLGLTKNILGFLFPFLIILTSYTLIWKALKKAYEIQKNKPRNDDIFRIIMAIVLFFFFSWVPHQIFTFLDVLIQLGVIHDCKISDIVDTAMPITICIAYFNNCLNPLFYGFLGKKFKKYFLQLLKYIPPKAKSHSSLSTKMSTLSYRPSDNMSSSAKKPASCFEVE
Put plainly: Displacement of [125I]-Ang II from Angiotensin 2 type-1A receptor in rat vascular smooth muscle cells after 150 mins by gamma counting method. The procedure, abridged: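 Rat vascular smooth muscle cells (passages 3–6) were seeded at 10⁶ cells/well and grown at 37 °C in 5% CO₂. Nonspecific binding was taken with 1 µM Ang II. Cells were washed three times, lysed 10 min in 0.1 M NaOH, and bound radioactivity was gamma counted.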
(Displacement assays read how much labelled ligand stays bound in the presence of the test substance.)

pIC50, pKi: −log10 of the molar value.

Regarding `CCCCc1nc(Cl)c(C=O)n1Cc1ccc(-c2ccccc2-c2noc(=O)[nH]2)cc1`, the pIC50 (in general, the negative decadic logarithm of the IC50, by convention in mol/L) is 8.36 and the pKi (in general, −log10 of the Ki, conventionally taken in molar units) is 8.50.
